# Laboratory results reported in ChEMBL document CHEMBL4196009, “Novel vitexin-inspired scaffold against leukemia” (Eur J Med Chem, 2018).
# Activity calls are given as the source filed them. The calls are words filed in the database; no cut-off is given here.
# Legend:
# [1] = molecular target: T1, Retinoblastoma-associated protein (Homo sapiens) (UniProt P06400); assay: Inhibition of Rb phosphorylation in human KOPN8 cells assessed as ratio of phosphorylated Rb to total Rb levels at 30 uM after 24 hrs by Western blot analysis relative to control; assay type: cell-based
# T1 sequence (whole entry): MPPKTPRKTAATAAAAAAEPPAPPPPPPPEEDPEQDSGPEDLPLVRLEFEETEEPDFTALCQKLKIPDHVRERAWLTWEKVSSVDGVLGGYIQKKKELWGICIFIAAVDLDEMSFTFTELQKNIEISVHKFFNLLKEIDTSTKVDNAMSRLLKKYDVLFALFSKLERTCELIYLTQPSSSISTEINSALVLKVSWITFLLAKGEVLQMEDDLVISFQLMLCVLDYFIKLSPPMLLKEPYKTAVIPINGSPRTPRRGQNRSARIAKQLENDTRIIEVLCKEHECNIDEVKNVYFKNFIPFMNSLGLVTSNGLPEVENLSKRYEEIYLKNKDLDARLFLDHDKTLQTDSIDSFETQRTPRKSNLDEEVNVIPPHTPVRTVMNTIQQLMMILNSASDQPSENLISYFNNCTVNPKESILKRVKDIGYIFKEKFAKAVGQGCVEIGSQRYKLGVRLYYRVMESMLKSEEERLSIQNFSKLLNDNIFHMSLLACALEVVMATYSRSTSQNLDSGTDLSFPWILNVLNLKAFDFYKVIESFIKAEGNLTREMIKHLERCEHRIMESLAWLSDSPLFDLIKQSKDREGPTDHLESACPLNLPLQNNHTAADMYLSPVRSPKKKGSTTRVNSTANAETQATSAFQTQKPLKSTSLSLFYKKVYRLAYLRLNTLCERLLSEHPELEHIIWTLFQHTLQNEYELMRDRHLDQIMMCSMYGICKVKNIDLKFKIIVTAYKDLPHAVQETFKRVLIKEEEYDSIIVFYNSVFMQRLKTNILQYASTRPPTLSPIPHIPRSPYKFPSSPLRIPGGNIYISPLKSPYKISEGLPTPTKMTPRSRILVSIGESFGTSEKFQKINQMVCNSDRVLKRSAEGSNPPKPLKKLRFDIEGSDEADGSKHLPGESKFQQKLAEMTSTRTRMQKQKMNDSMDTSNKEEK
# How it was run: (§1)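 KOPN-8 pre-B ALL cells were treated for 3 h and 24 h, with or without N-acetyl cysteine added to a parallel set of cells as an antioxidant/ROS quencher. Lysates were analysed by Western blot for phosphorylated Rb and total Rb. The same blots also probed PARP cleavage, Mcl-1, Ser-2-phosphorylated RNAPII CTD and cMyc.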
# [2] = tested on: KOPN-8; assay: Induction of apoptosis in human KOPN8 cells assessed as upregulation of cleaved PARP level at 100 uM pre-treated with NAC for 1 hr and measured after 24 hrs by Western blot analysis; assay type: functional, cell-based
# How it was run: (§2)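 KOPN-8 cells were exposed to compound for 3 h and 24 h, with or without N-acetylcysteine added to a parallel set as antioxidant. Lysates were analysed by Western blot for cleaved PARP, Mcl-1, Ser-2-phosphorylated RNAPII CTD, cMyc, total Rb and pRb. Signals were compared against controls for dose-dependent change.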
# [3] = tested on: KOPN-8; assay: Induction of apoptosis in human KOPN8 cells assessed as effect on Mcl-1 level at 30 uM after 24 hrs by Western blot analysis relative to control; assay type: functional; how it was run: as §2
# [4] = tested on: KOPN-8; assay: Cell cycle arrest in human KOPN8 cells assessed as accumulation at G2/M phase at 10 uM after 24 hrs by propidium iodide staining-based flow cytometry (reference value: 9.67%); assay type: functional
# How it was run: (§3)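 KOPN-8 cells treated 24 h alongside a DMSO vehicle and a staurosporine (2.0 µM) positive control. Apoptosis was scored by FITC Annexin V / propidium iodide flow cytometry with quadrant gating (early, late apoptotic). DNA content was measured by PI staining to give the percentage of cells in G0/G1, S and G2/M. Groups were compared by t-test; error bars are SD.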
# [5] = tested on: KOPN-8; assay: Induction of apoptosis in human KOPN8 cells assessed as late apoptotic cells at 10 uM after 24 hrs by Annexin V-FITC/propidium iodide staining-based flow cytometry (reference value: 9.5%); assay type: functional
# How it was run: (§4)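 KOPN-8 cells were treated for 24 h, with a DMSO vehicle control and a staurosporine positive control. Cells were stained with FITC-Annexin V and propidium iodide and analysed by flow cytometry. Quadrant gating separated viable, early apoptotic, late apoptotic (Q2) and necrotic populations.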
# [6] = tested on: KOPN-8; assay: Induction of apoptosis in human KOPN8 cells assessed as effect on Mcl-1 level at 30 uM after 3 hrs by Western blot analysis relative to control; assay type: functional; how it was run: as §2
# [7] = tested on: KOPN-8; assay: Induction of apoptosis in human KOPN8 cells assessed as necrotic cells at 10 uM after 24 hrs by Annexin V-FITC/propidium iodide staining-based flow cytometry (reference value: 0.2%); assay type: functional; how it was run: as §4
# [8] = molecular target: T1, Retinoblastoma-associated protein (Homo sapiens); assay: Inhibition of Rb phosphorylation in human KOPN8 cells assessed as ratio of phosphorylated Rb to total Rb levels at 10 uM after 24 hrs by Western blot analysis relative to control; assay type: cell-based; how it was run: as §1
# [9] = molecular target: T1, Retinoblastoma-associated protein (Homo sapiens); assay: Inhibition of Rb phosphorylation in human KOPN8 cells assessed as ratio of phosphorylated Rb to total Rb levels at 100 uM after 24 hrs by Western blot analysis relative to control; assay type: cell-based; how it was run: as §1
# [10] = species on record: Homo sapiens; assay: Inhibition of RNA polymerase 2 C-terminal domain phosphorylation at Ser2 residue in human KOPN8 cells at 10 uM pre-treated with NAC for 1 hr and measured after 24 hrs by Western blot analysis relative to control; assay type: cell-based; how it was run: as §2
# [11] = species on record: Homo sapiens; assay: Inhibition of RNA polymerase 2 C-terminal domain phosphorylation at Ser2 residue in human KOPN8 cells at 10 uM pre-treated with NAC for 1 hr and measured after 3 hrs by Western blot analysis relative to control; assay type: cell-based; how it was run: as §2
# [12] = species on record: Homo sapiens; assay: Inhibition of RNA polymerase 2 C-terminal domain phosphorylation at Ser2 residue in human KOPN8 cells at 30 uM pre-treated with NAC for 1 hr and measured after 24 hrs by Western blot analysis relative to control; assay type: cell-based; how it was run: as §2
# [13] = tested on: KOPN-8; assay: Induction of apoptosis in human KOPN8 cells assessed as early apoptotic cells at 5 uM after 24 hrs by Annexin V-FITC/propidium iodide staining-based flow cytometry (reference value: 0.1%); assay type: functional; how it was run: as §3
# [14] = molecular target: T1, Retinoblastoma-associated protein (Homo sapiens); assay: Inhibition of Rb phosphorylation in human KOPN8 cells assessed as ratio of phosphorylated Rb to total Rb levels at 0.5 uM after 3 hrs by Western blot analysis relative to control; assay type: cell-based; how it was run: as §1
# [15] = tested on: KOPN-8; assay: Induction of apoptosis in human KOPN8 cells assessed as viable cells at 5 uM after 24 hrs by Annexin V-FITC/propidium iodide staining-based flow cytometry (reference value: 85.2%); assay type: functional; conditions: KOPN-8, 24 h, read-out: Activity; how it was run: as §4
# [16] = tested on: KOPN-8; assay: Induction of apoptosis in human KOPN8 cells assessed as effect on Mcl-1 level at 0.5 uM after 24 hrs by Western blot analysis relative to control; assay type: functional
# [17] = tested on: KOPN-8; assay: Induction of apoptosis in human KOPN8 cells assessed as effect on Mcl-1 level at 0.5 uM after 3 hrs by Western blot analysis relative to control; assay type: functional
fold change (FC) [1],fold change (FC) [8],fold change (FC) [9],fold change (FC) [14],Structure (SMILES),Activity [2],fold change (FC) [3],Activity [4] [%],Activity [5] [%],fold change (FC) [6],Activity [7] [%],fold change (FC) [10],fold change (FC) [11],fold change (FC) [12],Activity [13] [%],viability at 5 µM [15] [%],fold change (FC) [16],fold change (FC) [17]
1,1,1,–,COc1ccc(-c2c(I)c(=O)c3c(OC)cc(OC)cc3n2S(=O)(=O)c2ccc(OC)cc2)cc1,Active,0.7,27.12,69.2,0.6,0.3,1.5,1,0.7,–,–,–,–
–,–,–,1,CN(C)C(=O)c1cc2cnc(Nc3ccc(N4CCNCC4)cn3)nc2n1C1CCCC1 [RIBOCICLIB],–,–,–,–,–,–,–,–,–,0.5,2.3,1.1,0.9
